Reference: ChEMBL document CHEMBL3297648, “Diterpenoids from the Chinese liverwort Heteroscyphus tener and their antiproliferative effects” (J Nat Prod, 2014)
Calls of active or inactive are those of the source. The calls are words filed in the database; no cut-off is given here.

Assays:
PC-3 [1] = assay: Increase in H2AX protein expression in human PC3 cells at 20 uM after 2 to 48 hrs by western blot analysis; type: functional, cell-based
Procedure, shortened: (§1)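 Cells treated at 20 μM for various times, lysed in RIPA buffer with protease/phosphatase inhibitors, protein quantified by BCA. Equal protein run on 12% SDS-PAGE, transferred to nitrocellulose, blocked 1 h in 5% milk/TBST, primary antibodies overnight at 4 °C, secondary 1:2000 for 45 min, ECL detection on film. GAPDH used as loading control.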

PC-3 [2] = assay: Induction of apoptosis in human PC3 cells assessed as early apoptotic cells at 20 uM after 8 hrs by Annexin V-FITC/propidium iodide staining based flow cytometry (reference value: 0.79%); type: functional
Procedure, shortened: (§2)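 Cells seeded in 6-well plates for 24 h, then given 20 μM for the stated times. Cells were trypsinized, PBS-washed, stained with annexin V-FITC/PI, and analysed immediately by flow cytometry. Means ± SD of three independent experiments; Student's t test against untreated control.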

PC-3 [3] = assay: Induction of apoptosis in human PC3 cells assessed as necrotic cells at 20 uM after 12 hrs by Annexin V-FITC/propidium iodide staining based flow cytometry (reference value: 0.98%); type: functional; procedure, shortened: as §2
PC-3 [4] = assay: Induction of apoptosis in human PC3 cells assessed as necrotic cells at 20 uM after 24 hrs by Annexin V-FITC/propidium iodide staining based flow cytometry (reference value: 0.98%); type: functional; procedure, shortened: as §2
DU-145 [5] = assay: Cell cycle arrest in human DU145 cells assessed as accumulation at G2/M phase at 10 uM after 24 hrs by propidium iodide staining based flow cytometry (reference value: 10.44%); type: functional
DU-145 [6] = assay: Induction of apoptosis in human DU145 cells assessed as necrotic cells at 20 uM after 8 hrs by Annexin V-FITC/propidium iodide staining based flow cytometry (reference value: 0.21%); type: functional; procedure, shortened: as §2
[7] = Cell cycle arrest in human PC3 cells assessed as accumulation at G2/M phase at 20 uM after 24 hrs by propidium iodide staining based flow cytometry (reference value: 10.43%); type: functional; conditions: PC-3
PC-3 [8] = assay: Induction of apoptosis in human PC3 cells at 20 uM by Annexin V-FITC/propidium iodide staining based flow cytometry; type: functional, cell-based; conditions: TDE = time-dependent effect; procedure, shortened: as §2
PC-3 [9] = assay: Induction of apoptosis in human PC3 cells assessed as PARP cleavage at 20 uM after 12 hrs by western blot analysis; type: functional, cell-based
Procedure, shortened: (§3)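 Cells exposed to 20 μM for the stated times. Lysis in RIPA plus protease inhibitors, BCA protein assay, equal protein on 12% SDS-PAGE, transfer to nitrocellulose. Blocking in 5% milk/TBST 1 h; primary antibodies overnight at 4 °C; secondary 1:2000 for 45 min; ECL detection. GAPDH served as loading control.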

NCI-H1299 = assay: Antiproliferative activity against human NCI-H1299 cells assessed as inhibition of cell viability after 24 hrs by MTT assay; type: functional, cell-based; conditions: NCI-H1299, 24 h
Procedure, shortened: (§4)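 Cells grown to 50–70% confluence (RWPE1 in K-SFM with pituitary extract and EGF; the other lines in RPMI 1640 with 10% FBS), 5% CO2, 37 °C. Treated for 24 h with DMSO vehicle, compounds, or cisplatin as positive control. MTT (5 mg/mL) added for 4 h, formazan dissolved in DMSO, absorbance read at 570 nm. Viability taken relative to untreated cells after blank subtraction, IC50 fitted from % viability, at least three experiments.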

DU-145 [10] = assay: Cell cycle arrest in human DU145 cells assessed as accumulation at S phase at 20 uM after 24 hrs by propidium iodide staining based flow cytometry (reference value: 25.94%); type: functional
PC-3 [11] = assay: Induction of ROS generation in human PC3 cells at 20 uM after 30 mins to 4 hrs by DCFH-DA staining based flow cytometry; type: functional, cell-based
Procedure, shortened: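 Cells in RPMI 1640 with 10% FBS, 5% CO2, 37 °C, treated at 50−70% confluence (DMSO vehicle). After exposure, cells were loaded with 10 μM DCFH-DA for 30 min at 37 °C, washed, resuspended in PBS, and read at once by flow cytometry. For NAC runs, cells got 5 mM NAC 1 h before compound. ROS reported as ratio relative to untreated control.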

DU-145 [12] = assay: Induction of apoptosis in human DU145 cells assessed as early apoptotic cells at 20 uM after 4 hrs by Annexin V-FITC/propidium iodide staining based flow cytometry (reference value: 1.60%); type: functional; procedure, shortened: as §2
DU-145 [13] = assay: Induction of apoptosis in human DU145 cells assessed as increase in caspase-3 activity using Ac-DEVD-AMC as substrate at 20 uM by fluorometric method; type: functional, cell-based; conditions: TDE = time-dependent effect
Procedure, shortened: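 Cells treated with 20 μM for the stated times. Pellets lysed on ice 15 min, spun at 14 000g for 15 min at 4 °C. Supernatant assayed in buffer containing CHAPS, 10% glycerol, 2 mM EDTA, 5 mM DTT for 2 h at 37 °C. Fluorescence read at ex 380/em 440 nm.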

DU-145 [14] = assay: Induction of apoptosis in human DU145 cells at 20 uM by Annexin V-FITC/propidium iodide staining based flow cytometry; type: functional, cell-based; conditions: TDE = time-dependent effect; procedure, shortened: as §2
[15] = Cell cycle arrest in human PC3 cells assessed as accumulation at G0/G1 phase at 20 uM after 24 hrs by propidium iodide staining based flow cytometry (reference value: 66.57%); type: functional; conditions: PC-3
A549 = assay: Antiproliferative activity against human A549 cells assessed as inhibition of cell viability after 24 hrs by MTT assay; type: functional, cell-based; conditions: A549, 24 h; procedure, shortened: as §4
DU-145 [16] = assay: Induction of apoptosis in human DU145 cells assessed as PARP cleavage at 20 uM after 12 hrs by western blot analysis; type: functional, cell-based; procedure, shortened: as §3
NCI-H292 = assay: Antiproliferative activity against human NCI-H292 cells assessed as inhibition of cell viability after 24 hrs by MTT assay; type: functional, cell-based; conditions: NCI-H292, 24 h; procedure, shortened: as §4
[17] = Decrease in cyclin E protein expression in human PC3 cells by western blot analysis; type: functional, cell-based; conditions: PC-3, TDE = time-dependent effect
Procedure, shortened: (§5)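 Western blot of cyclin D1, cyclin E, Cdk4 and p21 in PC3 and DU145 lysates. Lysis in RIPA buffer plus protease inhibitors, BCA quantification, 12% SDS-PAGE, nitrocellulose transfer, milk block, primaries overnight at 4 °C, secondary 1:2000 for 45 min, ECL read-out. GAPDH served as loading control.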

[18] = target: Serine/threonine-protein kinase ATR (Homo sapiens) (UniProt Q13535); assay: Activation of ATR in human PC3 cells assessed as ChK1 phosphorylation at Ser296 at 20 uM after 12 hrs by western blot analysis; type: cell-based; conditions: PC-3; procedure, shortened: as §1
Chain of Serine/threonine-protein kinase ATR (Homo sapiens) (Q13535 whole entry, looked up): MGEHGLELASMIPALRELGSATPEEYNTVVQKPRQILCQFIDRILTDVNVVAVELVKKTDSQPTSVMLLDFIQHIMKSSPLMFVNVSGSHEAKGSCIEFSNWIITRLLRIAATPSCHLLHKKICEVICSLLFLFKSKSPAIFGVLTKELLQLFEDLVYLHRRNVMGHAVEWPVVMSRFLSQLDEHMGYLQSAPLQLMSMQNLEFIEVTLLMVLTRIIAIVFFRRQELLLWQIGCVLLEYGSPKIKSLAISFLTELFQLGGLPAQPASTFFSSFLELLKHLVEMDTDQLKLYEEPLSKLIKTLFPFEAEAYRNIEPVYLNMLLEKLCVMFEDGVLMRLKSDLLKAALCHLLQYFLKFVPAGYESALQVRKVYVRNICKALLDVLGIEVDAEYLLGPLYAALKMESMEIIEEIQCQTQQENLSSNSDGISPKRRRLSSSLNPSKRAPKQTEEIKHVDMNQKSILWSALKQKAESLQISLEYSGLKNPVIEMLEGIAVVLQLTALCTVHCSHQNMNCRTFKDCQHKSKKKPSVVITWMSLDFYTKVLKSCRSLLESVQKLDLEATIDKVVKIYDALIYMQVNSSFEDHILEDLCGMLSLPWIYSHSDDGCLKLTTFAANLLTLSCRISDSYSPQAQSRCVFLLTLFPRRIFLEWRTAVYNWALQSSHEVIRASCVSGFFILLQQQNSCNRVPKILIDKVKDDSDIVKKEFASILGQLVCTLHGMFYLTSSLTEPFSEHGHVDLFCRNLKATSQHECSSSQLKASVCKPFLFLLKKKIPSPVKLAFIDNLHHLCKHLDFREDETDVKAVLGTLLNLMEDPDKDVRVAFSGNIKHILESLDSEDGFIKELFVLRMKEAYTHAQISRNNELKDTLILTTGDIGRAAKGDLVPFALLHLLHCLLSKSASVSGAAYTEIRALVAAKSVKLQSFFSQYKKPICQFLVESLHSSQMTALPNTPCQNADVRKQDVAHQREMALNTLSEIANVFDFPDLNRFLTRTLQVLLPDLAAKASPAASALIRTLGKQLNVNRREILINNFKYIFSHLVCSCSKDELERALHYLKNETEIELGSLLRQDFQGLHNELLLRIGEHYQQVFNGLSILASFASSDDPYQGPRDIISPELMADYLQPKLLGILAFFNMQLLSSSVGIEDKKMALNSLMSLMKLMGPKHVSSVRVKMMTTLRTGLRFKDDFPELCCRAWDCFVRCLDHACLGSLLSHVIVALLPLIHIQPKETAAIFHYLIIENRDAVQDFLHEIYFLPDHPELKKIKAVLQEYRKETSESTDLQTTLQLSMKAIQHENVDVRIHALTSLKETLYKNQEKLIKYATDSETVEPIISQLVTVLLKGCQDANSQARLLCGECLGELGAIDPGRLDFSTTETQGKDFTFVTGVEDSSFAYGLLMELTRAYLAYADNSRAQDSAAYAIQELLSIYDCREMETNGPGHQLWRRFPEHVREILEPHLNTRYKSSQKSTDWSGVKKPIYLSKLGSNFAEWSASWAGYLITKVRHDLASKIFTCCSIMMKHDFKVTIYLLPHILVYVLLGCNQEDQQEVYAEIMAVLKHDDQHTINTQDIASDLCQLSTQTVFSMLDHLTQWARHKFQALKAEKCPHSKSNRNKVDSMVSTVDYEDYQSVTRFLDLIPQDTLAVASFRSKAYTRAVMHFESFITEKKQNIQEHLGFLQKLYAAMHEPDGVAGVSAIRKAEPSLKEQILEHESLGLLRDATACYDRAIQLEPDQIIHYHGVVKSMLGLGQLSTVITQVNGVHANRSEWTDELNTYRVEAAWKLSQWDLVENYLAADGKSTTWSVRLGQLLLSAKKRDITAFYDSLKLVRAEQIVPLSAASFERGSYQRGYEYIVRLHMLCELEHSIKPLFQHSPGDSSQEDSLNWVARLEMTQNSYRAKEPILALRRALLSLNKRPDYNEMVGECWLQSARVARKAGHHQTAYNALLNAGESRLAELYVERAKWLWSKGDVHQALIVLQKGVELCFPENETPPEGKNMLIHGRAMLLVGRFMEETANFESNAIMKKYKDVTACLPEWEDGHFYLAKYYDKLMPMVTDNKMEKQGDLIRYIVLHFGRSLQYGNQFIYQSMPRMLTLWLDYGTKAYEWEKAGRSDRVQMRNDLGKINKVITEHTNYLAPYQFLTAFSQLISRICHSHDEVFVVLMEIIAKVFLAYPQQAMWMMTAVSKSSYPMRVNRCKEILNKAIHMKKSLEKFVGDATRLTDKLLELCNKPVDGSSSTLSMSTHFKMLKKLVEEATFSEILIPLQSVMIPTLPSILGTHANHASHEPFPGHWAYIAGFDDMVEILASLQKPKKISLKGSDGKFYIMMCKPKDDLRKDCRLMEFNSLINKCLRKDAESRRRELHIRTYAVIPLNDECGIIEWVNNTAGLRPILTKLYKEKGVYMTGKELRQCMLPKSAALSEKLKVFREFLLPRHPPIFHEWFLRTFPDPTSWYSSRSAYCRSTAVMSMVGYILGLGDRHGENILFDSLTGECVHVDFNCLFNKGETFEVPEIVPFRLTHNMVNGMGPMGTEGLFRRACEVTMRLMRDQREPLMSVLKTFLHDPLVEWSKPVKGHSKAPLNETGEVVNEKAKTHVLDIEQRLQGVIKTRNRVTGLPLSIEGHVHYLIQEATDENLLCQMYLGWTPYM

[19] = Decrease in Cdk4 protein expression in human DU145 cells after 2 to 48 hrs by western blot analysis; type: functional, cell-based; conditions: DU-145; procedure, shortened: as §5
DU-145 [20] = assay: Antiproliferative activity against human DU145 cells assessed as inhibition of cell viability at 20 uM pretreated for 1 hr with 5 mM antioxidant NAC measured after 24 hrs by MTT assay; type: functional, cell-based
[21] = target: Breast cancer type 1 susceptibility protein (Homo sapiens) (UniProt P38398); assay: Inactivation of BRCA1 in human PC3 cells assessed as decline in BRCA1 phosphorylation at Ser1524 at 20 uM after 8 hrs by western blot analysis; type: cell-based; conditions: PC-3; procedure, shortened: as §1
Chain of Breast cancer type 1 susceptibility protein (Homo sapiens) (P38398 whole entry, looked up): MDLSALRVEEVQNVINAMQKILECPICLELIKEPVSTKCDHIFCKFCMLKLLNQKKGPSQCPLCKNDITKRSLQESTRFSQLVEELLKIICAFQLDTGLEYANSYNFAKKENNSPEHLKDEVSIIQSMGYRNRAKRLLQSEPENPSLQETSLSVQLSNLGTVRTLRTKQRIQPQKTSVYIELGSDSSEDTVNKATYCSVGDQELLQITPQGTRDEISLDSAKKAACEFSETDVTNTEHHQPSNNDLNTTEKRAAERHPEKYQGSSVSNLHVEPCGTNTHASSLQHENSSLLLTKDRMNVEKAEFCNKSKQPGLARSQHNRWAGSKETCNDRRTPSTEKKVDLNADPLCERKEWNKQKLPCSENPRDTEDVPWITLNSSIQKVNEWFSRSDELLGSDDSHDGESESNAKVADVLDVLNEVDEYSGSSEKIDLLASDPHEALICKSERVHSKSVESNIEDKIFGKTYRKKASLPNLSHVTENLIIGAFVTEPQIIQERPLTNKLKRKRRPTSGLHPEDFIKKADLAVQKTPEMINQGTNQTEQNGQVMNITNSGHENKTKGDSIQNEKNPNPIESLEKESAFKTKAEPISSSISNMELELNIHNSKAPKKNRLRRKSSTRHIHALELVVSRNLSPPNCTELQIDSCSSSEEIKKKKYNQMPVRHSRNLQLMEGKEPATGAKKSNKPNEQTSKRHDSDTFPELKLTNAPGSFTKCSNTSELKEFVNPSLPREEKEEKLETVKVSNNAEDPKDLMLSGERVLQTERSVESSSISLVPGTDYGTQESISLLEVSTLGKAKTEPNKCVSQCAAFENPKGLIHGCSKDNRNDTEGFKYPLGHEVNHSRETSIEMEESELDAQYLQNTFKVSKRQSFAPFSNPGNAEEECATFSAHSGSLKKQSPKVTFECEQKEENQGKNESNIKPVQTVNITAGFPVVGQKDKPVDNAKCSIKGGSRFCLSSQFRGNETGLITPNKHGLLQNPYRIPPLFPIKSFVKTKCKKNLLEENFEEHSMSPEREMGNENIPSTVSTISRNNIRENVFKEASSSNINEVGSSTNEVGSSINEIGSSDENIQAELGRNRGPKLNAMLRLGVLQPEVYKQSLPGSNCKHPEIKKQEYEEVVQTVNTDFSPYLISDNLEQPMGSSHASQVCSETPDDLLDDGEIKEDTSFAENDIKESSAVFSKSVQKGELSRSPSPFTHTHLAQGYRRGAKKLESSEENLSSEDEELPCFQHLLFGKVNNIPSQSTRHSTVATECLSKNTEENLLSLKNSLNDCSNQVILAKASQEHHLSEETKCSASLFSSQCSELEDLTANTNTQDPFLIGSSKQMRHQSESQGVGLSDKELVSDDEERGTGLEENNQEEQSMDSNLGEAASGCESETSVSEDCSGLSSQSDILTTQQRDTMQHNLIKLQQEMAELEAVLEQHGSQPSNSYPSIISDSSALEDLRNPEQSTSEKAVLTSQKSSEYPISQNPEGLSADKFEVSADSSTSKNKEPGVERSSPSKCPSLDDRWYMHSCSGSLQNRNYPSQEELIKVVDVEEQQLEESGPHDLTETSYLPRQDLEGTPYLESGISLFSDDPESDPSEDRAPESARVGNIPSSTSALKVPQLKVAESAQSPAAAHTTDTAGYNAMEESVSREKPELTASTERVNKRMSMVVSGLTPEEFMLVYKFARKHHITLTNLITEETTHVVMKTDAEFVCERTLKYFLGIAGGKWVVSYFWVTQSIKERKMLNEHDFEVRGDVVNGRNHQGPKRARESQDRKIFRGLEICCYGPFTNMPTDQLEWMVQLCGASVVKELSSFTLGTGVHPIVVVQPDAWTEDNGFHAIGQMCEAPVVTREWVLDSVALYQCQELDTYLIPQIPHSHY

[22] = Cell cycle arrest in human PC3 cells assessed as accumulation at G2/M phase at 10 uM after 24 hrs by propidium iodide staining based flow cytometry (reference value: 10.43%); type: functional; conditions: PC-3

Compound: C=C[C@@](C)(O)CC[C@@H]1C(C)=CC[C@@H]2C(C)(C)CCC[C@@]12C
- Activity (PC-3 [1]): inactive
- Activity (PC-3 [2]): 2.27%
- Activity (PC-3 [3]): 4.68%
- Activity (PC-3 [4]): 10.21%
- Activity (DU-145 [5]): 8.38%
- Activity (DU-145 [6]): 2.44%
- Activity [7]: 10.9%
- Activity (PC-3 [8]): tde
- Activity (PC-3 [9]): Active
- IC50 (NCI-H1299): 35.1 µM
- Activity (DU-145 [10]): 8.73%
- Activity (PC-3 [11]): Active
- Activity (DU-145 [12]): 4%
- Activity (DU-145 [13]): tde
- Activity (DU-145 [14]): tde
- Activity [15]: 82.5%
- IC50 (A549): > 40 µM
- Activity (DU-145 [16]): Active
- IC50 (NCI-H292): 17.1 µM
- inhibition [17]: tde
- Activity [18]: Active
- inhibition [19]: Active
- inhibition (DU-145 [20]): inactive
- inhibition [21]: Active
- Activity [22]: 11.1%
